Data as given in ChEMBL document CHEMBL1142191, “Isolation and characterization of human immunodeficiency virus type 1 resistant to the small-molecule CCR5 antagonist TAK-652” (Antimicrob Agents Chemother, 2007).
Calls of active or inactive are those of the source. No cut-off for these calls is given here.

Columns and labels:
[1] = tested on: Human immunodeficiency virus 1; test: Antiviral activity in long term culture of HIV1 KK infected PBMCs after 67 passages assessed as p24 antigen levels at escalating concentrations; format: functional, organism-based; settings: Human immunodeficiency virus 1, KK
Method in brief: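 PHA-stimulated PBMCs (5 × 10^6) were infected with R5 clinical isolate KK (100 ng p24) and held compound-free for 2 days at 37°C, then washed. Culture started at 0.2 nM drug and was passaged weekly with fresh same-donor PBMCs. Drug was escalated when treated-culture supernatant p24 (ELISA) exceeded 50% of a parallel untreated control at two consecutive passages.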

[2] = tested on: Human immunodeficiency virus 1; test: Ratio of IC50 for HIV1 KK infected PBMC to IC50 for compound treated HIV1 KK infected PBMC after 67 passages; format: functional
Method in brief: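 PHA-stimulated PBMCs infected with the passage-67 escape virus (1,400 CCID50, 4 h) were washed and exposed to 0.1–10,000 nM compound, split 1:2 on day 4, and read for day-7 supernatant p24 by ELISA. Triplicate wells in two donor experiments. Fold change = […].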

[3] = tested on: Human immunodeficiency virus 1; test: Antiviral activity in long term culture of HIV1 KK infected PBMCs after 56 passages assessed as p24 antigen levels; format: functional, organism-based; settings: Human immunodeficiency virus 1, KK
Method in brief: (§1)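 Viruses were isolated at the stated passage from the drug-escalation culture and from the parallel untreated culture, then propagated once in PBMCs. PHA-stimulated PBMCs were infected with 1,400 CCID50 for 4 h, washed, and seeded with 0.1–10,000 nM compound. Cells were split 1:2 on day 4, and supernatant p24 was read by ELISA on day 7. Triplicate wells, two experiments with different donors; IC50 from a logistic least-squares fit.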

[4] = tested on: Human immunodeficiency virus 1; test: Inhibition of HIV1 KK infected PBMC; format: functional, organism-based; settings: Human immunodeficiency virus 1, KK
[5] = tested on: Human immunodeficiency virus 1; test: Antiviral activity in long term culture of HIV1 KK infected PBMCs after 8 passages assessed as p24 antigen levels; format: functional, organism-based; settings: Human immunodeficiency virus 1, KK; method in brief: as §1
[6] = tested on: Human immunodeficiency virus 1; test: Antiviral activity in long term culture of HIV1 KK infected PBMCs after 43 passages assessed as p24 antigen levels; format: functional, organism-based; settings: Human immunodeficiency virus 1, KK; method in brief: as §1
[7] = tested on: Human immunodeficiency virus 1; test: Inhibition of R5 HIV1 replication at 5 uM; format: functional, organism-based

## CC(=O)N1CCC(C(=O)N(CCCN2CCC(Cc3ccc(C(N)=O)cc3)CC2)c2ccc(C)c(Cl)c2)CC1
[1]
  IC50: 1.3 nM
[2]
  Ratio IC50: 1.6

## Cc1ccc(-c2ccc3c(c2)C=C(C(=O)Nc2ccc(C[N+](C)(C)C4CCOCC4)cc2)CCC3)cc1.[Cl-]
[1]
  IC50: 77 nM
[2]
  Ratio IC50: 37

## CCCCOCCOc1ccc(-c2ccc3c(c2)/C=C(/C(=O)Nc2ccc([S@@+]([O-])Cc4cncn4CCC)cc2)CCCN3CC(C)C)cc1.CS(=O)(=O)O [CENICRIVIROC MESYLATE]
[1]
  IC50: > 10000 nM
[3]
  IC50: 67 nM
[2]
  Ratio IC50: >230000
[4]
  IC50: 0.14 nM
[5]
  IC50: 0.24 nM
[6]
  IC50: 0.2 nM
[7]
  Activity: Active
